From ChEMBL document CHEMBL5724801, “EUbOPEN Chemogenomics Library - Multiplex” (2024)
Where “and” joins values, the source holds several entries; their conditions need not be identical. Equal entries are not always repeated.

System: U2OS
Assay: Multiplex assay against U2OS
Assay type: toxicity, cell-based
Conditions: human
Summary of the method: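 Per cents of healthy-nucleus cells form the tubulin, mitochondrial-mass and membrane-permeability phenotype values. Live cells were stained at seeding with Hoechst33342, BioTracker Green Microtubule Cytoskeleton Dye, MitoTracker Red and Annexin V Alexa Fluor 680. After compound addition they were imaged on a CQ1 microscope at 37°C and 5% CO2, and CellPathfinder machine-learning gating split them into Hoechst high-intensity objects or normal cells, normal cells into healthy, pyknosed or fragmented nuclei, and pyknosed cells into mitotic or apoptotic.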

[1] = 12 h, 1 µM, compound concentration 1 uM
[2] = 12 h, 10 µM, compound concentration 10 uM
[3] = 24 h, 1 µM, compound concentration 1 uM
[4] = 24 h, 10 µM, compound concentration 10 uM
[5] = 48 h, 1 µM, compound concentration 1 uM
[6] = 48 h, 10 µM, compound concentration 10 uM

With `NC1=NC(=O)/C(=C2\CCNC(=O)c3[nH]c4ccccc4c32)N1` the “Population Apoptotic (%)” value [1] was 44.68% and 29.17%, the “Population Fragmented Nuclei (%)” value [1] was 0.45% and 1.59% and the “Population Healthy Nuclei (%)” value [1] was 89.06% and 85.71%. For the same molecule, the “Population Hoechst High Intensity Objects (%)” value [1] was 0%, the “Population Membrane Permeable-Phenotype (%)” value [1] was 1.75% and 0.62% and the “Population Mitochondria Different-Phenotype (%)” value [1] was 0% and 9.26%. For the same molecule, the “Population Mitotic Cells (%)” value [1] was 55.32% and 70.83%, the “Population Normal (%)” value [1] was 100% and the “Population Pyknosed Nuclei (%)” value [1] was 10.49% and 12.7%. The “Population Tubulin-Different-Phenotype (%)” value [1] was 1.25% and 0%, the “Total Cell Count” value [1] was 448 and 189 and the “Population Apoptotic (%)” value [2] was 37.14% and 30.43%. The “Population Fragmented Nuclei (%)” value [2] was 3.07% and 2.13%, the “Population Healthy Nuclei (%)” value [2] was 84.98% and 85.64% and the “Population Hoechst High Intensity Objects (%)” value [2] was 0%. For the same molecule, the “Population Membrane Permeable-Phenotype (%)” value [2] was 1.2% and 1.86%, the “Population Mitochondria Different-Phenotype (%)” value [2] was 0% and 5.59% and the “Population Mitotic Cells (%)” value [2] was 62.86% and 69.57%. For the same molecule, the “Population Normal (%)” value [2] was 100%, the “Population Pyknosed Nuclei (%)” value [2] was 11.95% and 12.23% and the “Population Tubulin-Different-Phenotype (%)” value [2] was 2.01% and 0%. The “Total Cell Count” value [2] was 293 and 188, the “Population Apoptotic (%)” value [3] was 52.94% and 37.04% and the “Population Fragmented Nuclei (%)” value [3] was 2.55% and 1.59%. The “Population Healthy Nuclei (%)” value [3] was 89.31% and 87.7%, the “Population Hoechst High Intensity Objects (%)” value [3] was 0% and the “Population Membrane Permeable-Phenotype (%)” value [3] was 0.54% and 0.9%. The “Population Mitochondria Different-Phenotype (%)” value [3] was 0.36% and 4.07%, the “Population Mitotic Cells (%)” value [3] was 47.06% and 62.96% and the “Population Normal (%)” value [3] was 100%. For the same molecule, the “Population Pyknosed Nuclei (%)” value [3] was 8.13% and 10.71%, the “Population Tubulin-Different-Phenotype (%)” value [3] was 0.54% and 0% and the “Total Cell Count” value [3] was 627 and 252. The “Population Apoptotic (%)” value [4] was 43.59% and 37.5%, the “Population Fragmented Nuclei (%)” value [4] was 2.31% and 2.43% and the “Population Healthy Nuclei (%)” value [4] was 87.69% and 84.62%. The “Population Hoechst High Intensity Objects (%)” value [4] was 0%, the “Population Membrane Permeable-Phenotype (%)” value [4] was 0.88% and 1.91% and the “Population Mitochondria Different-Phenotype (%)” value [4] was 0.29% and 5.26%. For the same molecule, the “Population Mitotic Cells (%)” value [4] was 56.41% and 62.5%, the “Population Normal (%)” value [4] was 100% and the “Population Pyknosed Nuclei (%)” value [4] was 10% and 12.96%. The “Population Tubulin-Different-Phenotype (%)” value [4] was 0.58% and 0%, the “Total Cell Count” value [4] was 390 and 247 and the “Population Apoptotic (%)” value [5] was 41.94% and 47.37%. For the same molecule, the “Population Fragmented Nuclei (%)” value [5] was 4.36% and 0.45%, the “Population Healthy Nuclei (%)” value [5] was 87.84% and 91.01% and the “Population Hoechst High Intensity Objects (%)” value [5] was 0%. The “Population Membrane Permeable-Phenotype (%)” value [5] was 0.76% and 1.73%, the “Population Mitochondria Different-Phenotype (%)” value [5] was 0.1% and 2.22% and the “Population Mitotic Cells (%)” value [5] was 58.06% and 52.63%. The “Population Normal (%)” value [5] was 100%, the “Population Pyknosed Nuclei (%)” value [5] was 7.8% and 8.54% and the “Population Tubulin-Different-Phenotype (%)” value [5] was 0.86% and 0.99%. For the same molecule, the “Total Cell Count” value [5] was 1192 and 445, the “Population Apoptotic (%)” value [6] was 40.28% and 50% and the “Population Fragmented Nuclei (%)” value [6] was 3.29% and 1.05%. The “Population Healthy Nuclei (%)” value [6] was 87.22% and 88.98%, the “Population Hoechst High Intensity Objects (%)” value [6] was 0% and the “Population Membrane Permeable-Phenotype (%)” value [6] was 0.6% and 0.29%. For the same molecule, the “Population Mitochondria Different-Phenotype (%)” value [6] was 0% and 4.72%, the “Population Mitotic Cells (%)” value [6] was 59.72% and 50% and the “Population Normal (%)” value [6] was 100%. The “Population Pyknosed Nuclei (%)” value [6] was 9.49% and 9.97%, the “Population Tubulin-Different-Phenotype (%)” value [6] was 0.15% and 0.29% and the “Total Cell Count” value [6] was 759 and 381.
For `CC[C@@H](C)Nc1nc(C)nc2c(-c3ccc(OC)nc3C)c(C)nn12` [PEXACERFONT], the “Population Apoptotic (%)” value [1] was 73% and 87%, the “Population Fragmented Nuclei (%)” value [1] was 24% and 17% and the “Population Healthy Nuclei (%)” value [1] was 66% and 76%. The “Population Hoechst High Intensity Objects (%)” value [1] was 3% and 0%, the “Population Membrane Permeable-Phenotype (%)” value [1] was 2% and 1% and the “Population Mitochondria Different-Phenotype (%)” value [1] was 3% and 0%. For the same molecule, the “Population Mitotic Cells (%)” value [1] was 26% and 12%, the “Population Normal (%)” value [1] was 96% and 99% and the “Population Pyknosed Nuclei (%)” value [1] was 9% and 5%. For the same molecule, the “Population Tubulin-Different-Phenotype (%)” value [1] was 2% and 0%, the “Total Cell Count” value [1] was 258 and 136 and the “Population Apoptotic (%)” value [2] was 90%. The “Population Fragmented Nuclei (%)” value [2] was 26% and 21%, the “Population Healthy Nuclei (%)” value [2] was 64% and 70% and the “Population Hoechst High Intensity Objects (%)” value [2] was 1%. For the same molecule, the “Population Membrane Permeable-Phenotype (%)” value [2] was 2% and 12%, the “Population Mitochondria Different-Phenotype (%)” value [2] was 1% and 7% and the “Population Mitotic Cells (%)” value [2] was 9% and 10%. The “Population Normal (%)” value [2] was 98%, the “Population Pyknosed Nuclei (%)” value [2] was 8% and 7% and the “Population Tubulin-Different-Phenotype (%)” value [2] was 1% and 4%. For the same molecule, the “Total Cell Count” value [2] was 265 and 128, the “Population Apoptotic (%)” value [3] was 80% and 85% and the “Population Fragmented Nuclei (%)” value [3] was 21% and 16%. For the same molecule, the “Population Healthy Nuclei (%)” value [3] was 69% and 75%, the “Population Hoechst High Intensity Objects (%)” value [3] was 2% and the “Population Membrane Permeable-Phenotype (%)” value [3] was 5% and 3%. For the same molecule, the “Population Mitochondria Different-Phenotype (%)” value [3] was 2% and 6%, the “Population Mitotic Cells (%)” value [3] was 20% and 14% and the “Population Normal (%)” value [3] was 97%. The “Population Pyknosed Nuclei (%)” value [3] was 8%, the “Population Tubulin-Different-Phenotype (%)” value [3] was 2% and the “Total Cell Count” value [3] was 346 and 172. For the same molecule, the “Population Apoptotic (%)” value [4] was 80% and 92%, the “Population Fragmented Nuclei (%)” value [4] was 21% and 14% and the “Population Healthy Nuclei (%)” value [4] was 71% and 77%. For the same molecule, the “Population Hoechst High Intensity Objects (%)” value [4] was 2% and 0%, the “Population Membrane Permeable-Phenotype (%)” value [4] was 5% and 7% and the “Population Mitochondria Different-Phenotype (%)” value [4] was 3%. For the same molecule, the “Population Mitotic Cells (%)” value [4] was 19% and 7%, the “Population Normal (%)” value [4] was 97% and 99% and the “Population Pyknosed Nuclei (%)” value [4] was 7% and 8%. The “Population Tubulin-Different-Phenotype (%)” value [4] was 4% and 3%, the “Total Cell Count” value [4] was 307 and 159 and the “Population Apoptotic (%)” value [5] was 88% and 91%. For the same molecule, the “Population Fragmented Nuclei (%)” value [5] was 16%, the “Population Healthy Nuclei (%)” value [5] was 75% and 73% and the “Population Hoechst High Intensity Objects (%)” value [5] was 1% and 2%. For the same molecule, the “Population Membrane Permeable-Phenotype (%)” value [5] was 3% and 5%, the “Population Mitochondria Different-Phenotype (%)” value [5] was 1% and 4% and the “Population Mitotic Cells (%)” value [5] was 11% and 8%. For the same molecule, the “Population Normal (%)” value [5] was 98% and 97%, the “Population Pyknosed Nuclei (%)” value [5] was 7% and 9% and the “Population Tubulin-Different-Phenotype (%)” value [5] was 1% and 4%. For the same molecule, the “Total Cell Count” value [5] was 476 and 261, the “Population Apoptotic (%)” value [6] was 94% and 100% and the “Population Fragmented Nuclei (%)” value [6] was 17% and 13%. The “Population Healthy Nuclei (%)” value [6] was 74% and 77%, the “Population Hoechst High Intensity Objects (%)” value [6] was 1% and the “Population Membrane Permeable-Phenotype (%)” value [6] was 4% and 6%. The “Population Mitochondria Different-Phenotype (%)” value [6] was 1% and 3%, the “Population Mitotic Cells (%)” value [6] was 5% and 0% and the “Population Normal (%)” value [6] was 98%. For the same molecule, the “Population Pyknosed Nuclei (%)” value [6] was 8%, the “Population Tubulin-Different-Phenotype (%)” value [6] was 1% and 2% and the “Total Cell Count” value [6] was 478 and 242.
